From ChEMBL document CHEMBL4373733, “Reinvestigating the synthesis and efficacy of small benzimidazole derivatives as presequence protease enhancers” (Eur J Med Chem, 2019) come the findings set out here.

For orientation: kcat means the maximal rate divided by the concentration of active sites.

Data set [1] has as its target T1, Presequence protease, mitochondrial (Homo sapiens) (UniProt Q5JRX3).
T1 sequence (whole entry): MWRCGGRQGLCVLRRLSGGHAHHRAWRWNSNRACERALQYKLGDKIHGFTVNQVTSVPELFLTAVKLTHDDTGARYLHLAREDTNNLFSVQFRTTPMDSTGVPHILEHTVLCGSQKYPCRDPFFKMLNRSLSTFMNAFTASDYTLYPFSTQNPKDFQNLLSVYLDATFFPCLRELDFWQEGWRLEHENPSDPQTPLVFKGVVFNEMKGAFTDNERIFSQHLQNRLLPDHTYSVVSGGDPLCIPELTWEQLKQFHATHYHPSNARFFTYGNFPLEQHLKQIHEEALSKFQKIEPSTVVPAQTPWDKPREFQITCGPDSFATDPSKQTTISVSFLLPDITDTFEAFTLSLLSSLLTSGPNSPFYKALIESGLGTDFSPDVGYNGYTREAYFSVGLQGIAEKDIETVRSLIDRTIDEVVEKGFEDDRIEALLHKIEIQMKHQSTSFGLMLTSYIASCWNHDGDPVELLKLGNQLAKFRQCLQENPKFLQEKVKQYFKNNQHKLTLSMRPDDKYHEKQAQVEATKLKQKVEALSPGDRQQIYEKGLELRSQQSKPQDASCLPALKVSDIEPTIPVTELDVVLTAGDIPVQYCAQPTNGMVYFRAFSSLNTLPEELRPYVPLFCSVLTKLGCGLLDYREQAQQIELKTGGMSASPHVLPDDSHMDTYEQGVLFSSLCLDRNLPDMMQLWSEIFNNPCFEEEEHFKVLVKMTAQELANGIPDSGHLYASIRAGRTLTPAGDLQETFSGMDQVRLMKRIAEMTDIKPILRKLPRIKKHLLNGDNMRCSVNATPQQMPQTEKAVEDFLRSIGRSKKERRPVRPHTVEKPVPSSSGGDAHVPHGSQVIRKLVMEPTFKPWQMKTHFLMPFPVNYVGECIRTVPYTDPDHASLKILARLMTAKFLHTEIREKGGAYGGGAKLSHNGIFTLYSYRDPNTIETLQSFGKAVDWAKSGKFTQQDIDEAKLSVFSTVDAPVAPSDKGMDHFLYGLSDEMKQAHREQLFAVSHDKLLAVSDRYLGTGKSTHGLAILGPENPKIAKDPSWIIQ
Description: Agonist activity at recombinant human N-terminal His6-tagged PreP expressed in Escherichia coli expression system assessed as increase in degradation of substrate V at 0.0001 to 10 uM measured every 30 sec for 10 mins by fluorometry. The procedure, abridged:
(§1)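 hPreP expressed in E. coli at 25 °C (300μM IPTG, 16 h), purified by Ni-NTA, Source Q and Superdex 200, stored at −80 °C. Reaction: 0.1 μg (or 1 μg) hPreP in 20 mM HEPES pH 8.0, 10 mM MgCl₂, with substrate V (0.1 or 1.4 μg), 200 or 250 μl, room temperature (24–26 °C) or 37 °C. Fluorescence ex 320/em 405 nm. Degradation rate averaged over four independent experiments, mean ± SD.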

Substrate in data set [2]: Nc1ccc([N+](=O)[O-])cc1/N=C/c1cc(Br)ccc1O
Description: (§2) Agonist activity at recombinant human N-terminal His6-tagged PreP expressed in Escherichia coli expression system assessed as increase in degradation of substrate V by measuring catalytic rate at 0.01 uM measured every 30 sec for 10 mins by fluorometry (reference value: 1.4 +/- 0.1 /min). The procedure, abridged: as §1

Substrate in data set [3]: O=[N+]([O-])c1ccc2nc(-c3cc(Br)ccc3O)n(Cc3cc(Br)ccc3O)c2c1
Described as §2. The procedure, abridged:
as §1

Substrate in data set [4]: Nc1ccc([N+](=O)[O-])cc1/N=C/c1cc(Br)ccc1O
Description: (§3) Agonist activity at recombinant human N-terminal His6-tagged PreP expressed in Escherichia coli expression system assessed as increase in degradation of substrate V by measuring catalytic rate at 0.1 uM measured every 30 sec for 10 mins by fluorometry (reference value: 1.4 +/- 0.1 /min). The procedure, abridged: as §1

Substrate in data set [5]: O=[N+]([O-])c1ccc2nc(-c3cc(Br)ccc3O)n(Cc3cc(Br)ccc3O)c2c1
The data set is described as §3. The essentials: as §1

Substrate in data set [6]: Nc1ccc([N+](=O)[O-])cc1/N=C/c1cc(Br)ccc1O
Description: (§4) Agonist activity at recombinant human N-terminal His6-tagged PreP expressed in Escherichia coli expression system assessed as increase in degradation of substrate V by measuring catalytic rate at 1 uM measured every 30 sec for 10 mins by fluorometry (reference value: 1.4 +/- 0.1 /min). The procedure, abridged:
as §1

Substrate in data set [7]: O=[N+]([O-])c1ccc2nc(-c3cc(Br)ccc3O)n(Cc3cc(Br)ccc3O)c2c1
The description is as §4. The procedure, abridged: as §1

Substrate in data set [8]: O=[N+]([O-])c1ccc2nc(-c3cc(Br)ccc3O)n(Cc3cc(Br)ccc3O)c2c1
Description: Agonist activity at recombinant human N-terminal His6-tagged PreP expressed in Escherichia coli expression system assessed as increase in degradation of substrate V by measuring catalytic rate at 10 uM measured every 30 sec for 10 mins by fluorometry (reference value: 1.4 +/- 0.1 /min). The procedure, abridged: as §1

Data set [9] addresses Presequence protease, mitochondrial (Homo sapiens) (UniProt Q5JRX3). Description: Agonist activity at recombinant human N-terminal His6-tagged PreP expressed in Escherichia coli expression system assessed as increase in degradation of substrate V by measuring catalytic rate at 10 uM measured every 30 sec for 10 mins by fluorometry (reference value: 1.4 +/- 0.1 /min).

Active and inactive are the calls of the source. The rule behind the calls is not given here.

For the molecule `O=[N+]([O-])c1ccc2nc(-c3cc(Br)ccc3O)n(Cc3cc(Br)ccc3O)c2c1`, the result in data set [1] was inactive.

In the case of `Nc1ccc([N+](=O)[O-])cc1/N=C/c1cc(Br)ccc1O`, the outcome in data set [1] was inactive.

On to `O=[N+]([O-])c1ccc2[nH]c(-c3cc(Br)ccc3O)nc2c1`, for which the result in data set [1] was inactive.

B1: Presequence protease, mitochondrial (Homo sapiens), Q5JRX3 (protein)
chain: MWRCGGRQGLCVLRRLSGGHAHHRAWRWNSNRACERALQYKLGDKIHGFTVNQVTSVPELFLTAVKLTHDDTGARYLHLAREDTNNLFSVQFRTTPMDSTGVPHILEHTVLCGSQKYPCRDPFFKMLNRSLSTFMNAFTASDYTLYPFSTQNPKDFQNLLSVYLDATFFPCLRELDFWQEGWRLEHENPSDPQTPLVFKGVVFNEMKGAFTDNERIFSQHLQNRLLPDHTYSVVSGGDPLCIPELTWEQLKQFHATHYHPSNARFFTYGNFPLEQHLKQIHEEALSKFQKIEPSTVVPAQTPWDKPREFQITCGPDSFATDPSKQTTISVSFLLPDITDTFEAFTLSLLSSLLTSGPNSPFYKALIESGLGTDFSPDVGYNGYTREAYFSVGLQGIAEKDIETVRSLIDRTIDEVVEKGFEDDRIEALLHKIEIQMKHQSTSFGLMLTSYIASCWNHDGDPVELLKLGNQLAKFRQCLQENPKFLQEKVKQYFKNNQHKLTLSMRPDDKYHEKQAQVEATKLKQKVEALSPGDRQQIYEKGLELRSQQSKPQDASCLPALKVSDIEPTIPVTELDVVLTAGDIPVQYCAQPTNGMVYFRAFSSLNTLPEELRPYVPLFCSVLTKLGCGLLDYREQAQQIELKTGGMSASPHVLPDDSHMDTYEQGVLFSSLCLDRNLPDMMQLWSEIFNNPCFEEEEHFKVLVKMTAQELANGIPDSGHLYASIRAGRTLTPAGDLQETFSGMDQVRLMKRIAEMTDIKPILRKLPRIKKHLLNGDNMRCSVNATPQQMPQTEKAVEDFLRSIGRSKKERRPVRPHTVEKPVPSSSGGDAHVPHGSQVIRKLVMEPTFKPWQMKTHFLMPFPVNYVGECIRTVPYTDPDHASLKILARLMTAKFLHTEIREKGGAYGGGAKLSHNGIFTLYSYRDPNTIETLQSFGKAVDWAKSGKFTQQDIDEAKLSVFSTVDAPVAPSDKGMDHFLYGLSDEMKQAHREQLFAVSHDKLLAVSDRYLGTGKSTHGLAILGPENPKIAKDPSWIIQ
With B1, the kcat in data set [2] stood at 0.0233 s⁻¹; in [3], 0.0183 s⁻¹; in [4], 0.02 s⁻¹; in data set [5], 0.02 s⁻¹; in [6] it was 0.0217 s⁻¹; in [7], 0.0217 s⁻¹. Moreover, the kcat came out at 0.0233 s⁻¹ in data set [8] and 0.0217 s⁻¹ in [9].
